Experimental data published in ChEMBL document CHEMBL3085698, “Bioactive lignans from the trunk of Abies holophylla” (J Nat Prod, 2013).

Tests used:
[1] = Cytotoxicity against LPS-stimulated mouse BV2 cells assessed as cell viability by MTT assay relative to control; type: cell-based; conditions: bv-2
Procedure, shortened: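 MTT viability read in the same BV-2 setup: cells at 3 × 10^4 cells/well in DMEM with 5% FBS, compound pretreatment for 30 min, then 100 ng/mL LPS stimulation for 24 h.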

[2] = Antineuroinflammatory activity in mouse BV2 cells assessed as inhibition of LPS-induced NO production incubated 30 mins prior to LPS-challenge measured after 24 hrs by Griess assay; type: functional, cell-based; conditions: BV-2
Procedure, shortened: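 BV-2 microglia grown in DMEM with 5% FBS and 1% penicillin-streptomycin, plated at 3 × 10^4 cells/well and left 24 h. Compounds added 30 min before 100 ng/mL LPS for 24 h. Supernatant nitrite measured by Griess reagent (1% sulphanilamide, 0.1% naphthylethylenediamine in 5% phosphoric acid), read at 540 nm after 10 min against a sodium nitrite standard. L-NMMA as positive control. IC50 reported.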

C6 = test: Induction of NGF secretion in rat C6 cells at 10 uM after 24 hrs by ELISA relative to control; type: functional
Procedure, shortened: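 Rat C6 glioma cells kept in DMEM with 10% FBS and 1% penicillin-streptomycin under 5% CO2, seeded at 1 × 10^5 cells/well. After 24 h, medium switched to DMEM with 2% FBS containing compound for one day. NGF released into the supernatant quantified by ELISA; viability checked by MTT. 6-Shogaol as positive control.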

| SMILES | Activity [1] | IC50 [2] | Activity (C6) |
| --- | --- | --- | --- |
| COc1cc([C@@H]2Oc3c(O)cc(CCCO)cc3[C@H]2CO)ccc1O[C@@H]1O[C@@H](C)[C@H](O)[C@@H](OC)[C@H]1O (relative stereo) | Non-toxic | 32.9 µM | – |
| COc1cc(C[C@H]2[C@H](OC)OC[C@@H]2[C@H](O)c2ccc(O)c(OC)c2)ccc1O | Non-toxic | 36.4 µM | – |
| COc1cc([C@@H]2Oc3c(OC)cc(CCCO)cc3[C@H]2CO)ccc1O[C@@H]1O[C@@H](C)[C@H](O)[C@@H](OC)[C@H]1O | – | – | 159% |
| COc1cc([C@H]2c3cc(O)c(OC)cc3C[C@H]3C(=O)OC[C@H]23)ccc1O [ALPHA-CONIDENDRIN] | Non-toxic | 28.5 µM | – |
| CCCCC/C=C/C(=O)CCc1ccc(O)c(OC)c1 [SHOGAOL] | – | – | 129% |
| COc1cc(C[C@H]2[C@@H](OC)OC[C@@H]2[C@H](O)c2ccc(O)c(OC)c2)ccc1O | – | – | 165% |
| COc1cc(CCCO)ccc1O[C@@H](CO)Cc1ccc(O[C@@H]2OC[C@@H](O)[C@H](O)[C@H]2O)c(OC)c1 | Non-toxic | 31 µM | 169% |
